The source of these data is ChEMBL document CHEMBL1141444, “Sorbifolivaltrates A-D, diene valepotriates from Valeriana sorbifolia(1)” (J Nat Prod, 2007).

In general, IC50 refers to the concentration at which inhibition is half-maximal. The low end stands for greater potency, the high end for weaker potency.

Each structure is given as a SMILES string.

The assay is described as follows: Cytotoxicity against human PC3M cells by MTT assay. Format: functional, cell-based. The settings on record: PC-3M. In a few lines:
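Human metastatic prostate PC-3M cells seeded at 2000/well, recovered overnight; serial drug dilutions in medium added in quadruplicate, DMSO as negative and doxorubicin as positive control. Incubated about 40 h at 37 °C, 5% CO2, then MTT 0.4 mg/mL for 4 h; medium removed, DMSO added, absorbance read at 650 nm. Percent inhibition plotted to derive IC50.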
Background: Tetrazolium dyes change colour on reduction, which living cells bring about.
On to `CC(=O)O[C@H]1C=C2C(COC(=O)CC(C)C)=CO[C@@H](OC(=O)CC(C)C)[C@@H]2[C@@]12CO2`, for which the IC50 was determined as 3.1 µM.

In the case of `CC(=O)OCC1=CO[C@@H](OC(=O)C=C(C)C)[C@H]2C1=C[C@H](OC(=O)CC(C)C)[C@]2(O)COC(=O)CC(C)C`, half-maximal inhibition (IC50) required 8.9 µM.

In the case of `CCC(C)CC(=O)O[C@H]1C=C2C(COC(C)=O)=CO[C@@H](OC(=O)C=C(C)C)[C@@H]2[C@@]1(O)COC(=O)CC(C)C` (stereo not given in full), the IC50 was found to be 7.3 µM.

Turning to `CCC(C)CC(=O)O[C@H]1C=C2C(COC(C)=O)=CO[C@@H](OC(=O)C=C(C)C)[C@@H]2[C@@]12CO2` (stereo not given in full), the IC50 turned out to be 12.2 µM.

`CC(C)CC(=O)OCC1=CO[C@@H](OC(=O)CC(C)(C)O)[C@H]2C1=C[C@H](OC(=O)CC(C)C)[C@]2(O)COC(=O)CC(C)C` returned an IC50 of 8.9 µM.

Turning to `CC(=O)OCC1=CO[C@@H](OC(=O)C=C(C)C)[C@H]2C1=C[C@H](OC(=O)CC(C)C)[C@]21CO1`, the IC50 was found to be 20 µM.

Turning to `CC(=O)OCC1=CO[C@@H](OC(=O)CC(C)(C)O)[C@H]2C1=C[C@H](OC(=O)CC(C)C)[C@]2(O)COC(=O)CC(C)C`, 11.1 µM corresponded to half-maximal inhibition (IC50).

Consider `CC(C)=CC(=O)O[C@@H]1OC=C(COC(=O)CC(C)C)C2=C[C@H](OC(=O)CC(C)C)[C@]3(CO3)[C@H]21`, for which the IC50 was determined as 2.6 µM.

`COc1cccc2c1C(=O)c1c(O)c3c(c(O)c1C2=O)C[C@@](O)(C(=O)CO)C[C@@H]3O[C@H]1C[C@H](N)[C@H](O)[C@H](C)O1` [DOXORUBICIN] registered a half-inhibitory concentration (IC50) of 1.26 µM.

The compound `CC(=O)OCC1=CO[C@@H](OC(=O)CC(C)C)[C@H]2C1=C[C@H](OC(=O)CC(C)C)[C@]21CO1` [VALTRATE] had an IC50 of 1.7 µM.
